Screening results (PubChem)
XBP1 UPR activ = adaptive UPR (XBP1) activation; 0.33% of 330,000 active; activation, % at 20 µM; AID 463104; CHO-XBP1 luciferase reporter, IRE1-XBP1 UPR activation, luminescence; percent of tunicamycin response, DMSO as zero;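 active means versus positive control, 20 µM dose yields 30% or more activation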
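Assay system: CHO-XBP1 luciferase reporter cells; Schedule: 6 h treatment, 37 °C; Detection: glow luminescence from Steady-Glo reagent; Benchmarks: high control tunicamycin 10 µg/mL final, low control DMSO vehicle only.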
VLA-4 inh = inhibition in a human VLA-4 binding assay. P13612. VLA-4 expressing cells, ligand binding flow cytometry. inhibition, % (about 7 µM as worked out from the volumes in the protocol). 0.2% of 330,000 active. AID 2557; in the data active means inhibition above about 50%
Beta2AR agonist = human beta-2 adrenergic receptor agonism by FAP; 0.43% of 340,000 active; response, % (no concentration beside the values); P07550; Am2.2-beta2AR cells, FAP receptor internalization, flow cytometry; AID 504454;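 active means response above a set limit, near 3 SD of response in nonfluorescent compounds, cut at about 42% in these data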
Target sequence (P07550 whole entry, looked up): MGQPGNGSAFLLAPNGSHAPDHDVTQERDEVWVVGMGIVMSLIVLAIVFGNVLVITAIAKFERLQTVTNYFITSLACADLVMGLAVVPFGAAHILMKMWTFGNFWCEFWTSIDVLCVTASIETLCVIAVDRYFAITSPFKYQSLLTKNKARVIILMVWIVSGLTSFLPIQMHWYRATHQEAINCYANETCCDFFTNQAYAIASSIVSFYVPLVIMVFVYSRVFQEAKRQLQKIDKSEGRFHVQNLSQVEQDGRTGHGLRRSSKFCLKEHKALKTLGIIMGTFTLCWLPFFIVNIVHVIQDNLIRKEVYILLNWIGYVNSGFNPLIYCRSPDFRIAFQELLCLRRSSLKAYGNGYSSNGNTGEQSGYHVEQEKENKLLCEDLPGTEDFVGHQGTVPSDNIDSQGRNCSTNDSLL
CHOP inh = inhibitors of CHOP induction in ER stress response; inhibition, % at 10 µM; 3.8% of 220,000 active; AID 2732; CHO-K1 CHOP-promoter luciferase, tunicamycin-induced, 15-18 h;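 active means compounds that reduced the stress-induced luciferase reporter signal by more than about 70% of percent inhibition, limit read from the data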
CHOP UPR activ = activators of apoptotic arm of unfolded protein response (CHOP). CHO-CHOP luciferase reporter, UPR activation, luminescence; percent of tunicamycin response over DMSO baseline. 0.34% of 330,000 active. AID 449763. activation, % at 10 µM;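 active means at 10 µM dose, activation of 40% or more, normalized to positive control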
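System: CHO-CHOP luciferase reporter cell line | Buffer or medium: F12 medium containing 10% fetal bovine serum | Doses: One dose, 10 µM in 0.5% DMSO | Times: 6 h compound exposure at 37 °C after overnight seeding | Signal: Luciferase luminescence | Read-out: % activation vs tunicamycin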
A number is an active result. The sample as a whole holds a higher share of hits than the screen did.

Results for CC1=C(C)CC(C(=O)NCc2cccc(Cl)c2)C(C(=O)O)C1 (stereo unspecified) ?
XBP1 UPR activ: inactive; VLA-4 inh: inactive; Beta2AR agonist: inactive; CHOP UPR activ: inactive

What do the screens show for `COc1cccc(NC(=O)C(NC2CCCC2)c2ccccc2)c1` (stereo unspecified)?
XBP1 UPR activ: inactive; VLA-4 inh: inactive; Beta2AR agonist: inactive; CHOP inh: 82; CHOP UPR activ: inactive

What do the screens show for `CCCCOc1ccc(Br)cc1CSC(=N)N`?
Beta2AR agonist: inactive; CHOP inh: 76.2

How did O=C(c1cccc([N+](=O)[O-])c1)N1CCN(S(=O)(=O)/C=C/c2ccccc2)CC1 do in these assays?
XBP1 UPR activ: inactive; VLA-4 inh: inactive; Beta2AR agonist: inactive; CHOP UPR activ: inactive

Results for CCN(CC)CCNC(=O)c1ccc(CS(=O)(=O)c2ccccc2C)o1 ?
XBP1 UPR activ: inactive; VLA-4 inh: inactive; Beta2AR agonist: inactive; CHOP UPR activ: inactive

What do the screens show for `CC(C)c1ccc2[nH]c(O)c(N=NC(=O)c3ccc(CSc4nncn4C)cc3)c2c1`?
XBP1 UPR activ: inactive; VLA-4 inh: inactive; Beta2AR agonist: 45; CHOP inh: inactive; CHOP UPR activ: inactive

What do the screens show for `CCOc1ccc(S(=O)(=O)NCCC(=O)OCC(=O)c2ccc(NC(C)=O)cc2)cc1`?
XBP1 UPR activ: inactive; VLA-4 inh: inactive; Beta2AR agonist: inactive; CHOP UPR activ: inactive

What do the screens show for `Nc1nc(=S)c2[nH]c(=S)[nH]c2[nH]1`?
Beta2AR agonist: inactive

What do the screens show for `CCCc1nc(SCC(=O)Nc2nnc(CC)s2)c2c(C)c(C)sc2n1`?
XBP1 UPR activ: inactive; VLA-4 inh: inactive; Beta2AR agonist: inactive; CHOP inh: inactive; CHOP UPR activ: inactive

What do the screens show for `Cc1cc(NC(=O)CCCN2C(=O)/C(=C\c3cccs3)SC2=S)no1`?
XBP1 UPR activ: inactive; VLA-4 inh: inactive; Beta2AR agonist: inactive; CHOP inh: 70; CHOP UPR activ: inactive

Results for CC(=O)N1CCN(c2ccc(NC(=O)c3ccc([N+](=O)[O-])o3)cc2Cl)CC1 ?
XBP1 UPR activ: inactive; VLA-4 inh: inactive; Beta2AR agonist: inactive; CHOP UPR activ: 73

How did O=C(c1ccc(N2CCCS2(=O)=O)cc1)N1CCN(c2ccccc2)CC1 do in these assays?
XBP1 UPR activ: inactive; VLA-4 inh: inactive; Beta2AR agonist: inactive; CHOP UPR activ: inactive

What do the screens show for `CC(=O)NCC1COc2ccccc2O1` (stereo unspecified)?
XBP1 UPR activ: inactive; VLA-4 inh: inactive; Beta2AR agonist: inactive; CHOP inh: inactive; CHOP UPR activ: inactive

What do the screens show for `O=C(Nc1ccc(Cl)c(Cl)c1)Nc1ccc(N2CCCC2)c(S(=O)(=O)Nc2ccccc2Cl)c1`?
XBP1 UPR activ: inactive; VLA-4 inh: inactive; Beta2AR agonist: inactive; CHOP inh: 79; CHOP UPR activ: inactive

Results for C/C(=N\NC(=S)NC1CCCCC1)c1c(F)cccc1F ?
XBP1 UPR activ: inactive; VLA-4 inh: inactive; Beta2AR agonist: inactive; CHOP inh: 80.2; CHOP UPR activ: inactive

How did CC1(C)Oc2ccc3ccc(=O)oc3c2/C(=C/Nc2ccc(O)cc2)C1=O do in these assays?
XBP1 UPR activ: inactive; VLA-4 inh: inactive; Beta2AR agonist: inactive; CHOP inh: inactive; CHOP UPR activ: inactive

Results for CC1C(c2ccccc2)N(C)C(c2ccccc2)CC1(O)c1ccc(F)cc1 (stereo unspecified) ?
VLA-4 inh: inactive; Beta2AR agonist: inactive; CHOP inh: 85

What do the screens show for `COc1ccc(NC(=S)Nn2cnnc2)c(OC)c1`?
XBP1 UPR activ: inactive; VLA-4 inh: inactive; Beta2AR agonist: inactive; CHOP UPR activ: inactive

Results for O=C(Nc1nccs1)c1c(O)c2cccc3c2n(c1=O)CCC3 ?
XBP1 UPR activ: inactive; VLA-4 inh: inactive; CHOP inh: 107.9; CHOP UPR activ: inactive

What do the screens show for `CC(C)=CCc1cc2c(=O)c3c(O)c4c(cc3oc2c(O)c1O)OC(C)C4(C)C` (stereo unspecified)?
XBP1 UPR activ: inactive; VLA-4 inh: inactive; CHOP UPR activ: inactive

How did CCOC(=O)c1c(-c2ccccc2)csc1NC(=O)CCN1CCOCC1 do in these assays?
XBP1 UPR activ: inactive; VLA-4 inh: inactive; Beta2AR agonist: inactive; CHOP inh: inactive; CHOP UPR activ: inactive

What do the screens show for `Cc1ccc(C(C)NC(=S)NC2CCCCC2)c(C)c1` (stereo unspecified)?
XBP1 UPR activ: inactive; VLA-4 inh: inactive; Beta2AR agonist: inactive; CHOP UPR activ: inactive

What do the screens show for `CCCOc1ccc(CNC(=S)NCc2ccc(OC(C)C)cc2)cc1`?
XBP1 UPR activ: inactive; VLA-4 inh: inactive; Beta2AR agonist: inactive; CHOP inh: 82; CHOP UPR activ: inactive

Results for CCOc1ccc(NC(=O)/C(C#N)=C/c2ccc(N3CCCC3)c(C)c2)cc1 ?
VLA-4 inh: inactive; Beta2AR agonist: inactive; CHOP inh: 101

How did CN=c1scc(-c2ccccc2F)n1/N=C/c1ccc[nH]1 do in these assays?
XBP1 UPR activ: inactive; VLA-4 inh: inactive; Beta2AR agonist: inactive; CHOP inh: 97.5; CHOP UPR activ: inactive

Results for CC(C)NC(=O)c1ccccc1NC(=O)Cc1ccc([N+](=O)[O-])cc1 ?
XBP1 UPR activ: inactive; VLA-4 inh: inactive; Beta2AR agonist: inactive; CHOP inh: inactive; CHOP UPR activ: inactive

What do the screens show for `CC(C)(C)c1ccc(Cn2cnc(-c3ccc([N+](=O)[O-])cc3)c2)cc1`?
XBP1 UPR activ: inactive; VLA-4 inh: inactive; Beta2AR agonist: inactive; CHOP inh: inactive; CHOP UPR activ: inactive

Results for CCOc1cc2[nH]c(=S)n(CCCC(=O)NCc3ccco3)c(=O)c2cc1OCC ?
XBP1 UPR activ: inactive; VLA-4 inh: inactive; Beta2AR agonist: inactive; CHOP inh: 82; CHOP UPR activ: inactive

Results for O=C(N/N=C1\C/C(=N\NC(=O)c2ccncc2)c2ccccc21)c1ccncc1 ?
XBP1 UPR activ: inactive; VLA-4 inh: inactive; Beta2AR agonist: inactive; CHOP inh: inactive; CHOP UPR activ: inactive

What do the screens show for `COc1ccc(/C=C/C(=O)c2ccc(O)cc2)cc1COc1ccc(F)cc1`?
XBP1 UPR activ: inactive; VLA-4 inh: inactive; Beta2AR agonist: inactive; CHOP inh: 85; CHOP UPR activ: inactive

Results for CN=c1scc(-c2ccccc2F)n1/N=C/c1ccc(O)c(O)c1O ?
Beta2AR agonist: 101.1; CHOP inh: inactive

Results for COC(=O)c1sccc1NC(=O)C1CC2CCC1C2 (stereo unspecified) ?
XBP1 UPR activ: inactive; VLA-4 inh: inactive; Beta2AR agonist: inactive; CHOP inh: 94; CHOP UPR activ: inactive

What do the screens show for `CC(CCc1ccccc1)NC(=O)CCCCCNc1nc(=S)[nH]c2ccccc12` (stereo unspecified)?
XBP1 UPR activ: inactive; VLA-4 inh: inactive; CHOP inh: inactive; CHOP UPR activ: inactive

How did COc1ccc(C(=O)N2CCN(c3ccc([N+](=O)[O-])c(NCCc4ccc(OC)c(OC)c4)c3)CC2)cc1 do in these assays?
XBP1 UPR activ: inactive; VLA-4 inh: inactive; Beta2AR agonist: inactive; CHOP inh: 81; CHOP UPR activ: inactive
